The subject of data set [1] is Mycobacterium tuberculosis. Nature of the data set: Antimycobacterial activity against Mycobacterium tuberculosis H37Rv ATCC 27294 culture in 7H12 media after 7 days by microplate alamar blue assay. It is filed as functional. The conditions noted are these: H37Rv ATCC 27294, 168 h. A digest of the protocol:
(§1)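 Replicating Mtb H37Rv. The MIC is the concentration that inhibits growth of 90% of organisms. Media by line: GAS is glycerol-alanine-salts. GAST is iron-deficient glycerol-alanine-salts with Tween 80. 7H12 is 7H9 broth base with BSA, casein hydrolysate, catalase and palmitic acid. Values are reported in μM.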

Data set [2] has as its system Mycobacterium tuberculosis. In words: Antimycobacterial activity against Mycobacterium tuberculosis H37Rv ATCC 27294 culture in GAS media after 7 days by microplate alamar blue assay. It is filed as functional. The conditions noted are these: H37Rv ATCC 27294, 168 h. A digest of the protocol: as §1
Background: Resazurin is reduced to fluorescent resorufin, in cell work by metabolically active cells.

For data set [3], the system named is Mycobacterium tuberculosis. In words: Antimycobacterial activity against drug-sensitive Mycobacterium tuberculosis isolate 2 after 14 days. It is filed as functional. The note with it: isolate 2, 336 h.
A further data set relates to Vero. In words: Cytotoxicity against african green monkey Vero cells after 72 hrs by CellTiter assay. The conditions noted are these: Chlorocebus sabaeus. It is filed as cell-based.
Data set [4] has as its system Mycobacterium tuberculosis. Nature of the data set: Antimycobacterial activity against Mycobacterium tuberculosis H37Rv ATCC 27294 culture in GAST media after 7 days by microplate alamar blue assay. It is filed as functional. The conditions noted are these: H37Rv ATCC 27294, 168 h. A digest of the protocol: as §1
The test system of data set [5] is Mycobacterium tuberculosis. In words: Antimycobacterial activity against isoniazid-,rifampin-,ethambutol-,kanamycin-,paraaminosalicylic acid-resistant Mycobacterium tuberculosis after 14 days. It is filed as functional. The conditions noted are these: 336 h.
Data set [6] relates to Mycobacterium tuberculosis. In words: microbe, parasite or virus in culture. The conditions noted are these: H37Rv. It is filed as functional.
For the next data set, the system named is Mycobacterium avium. In words: Antimycobacterial activity against Mycobacterium avium. It is filed as functional.
Data set [7] can be described thus: Metabolic stability in Sprague-Dawley rat liver microsomes assessed as compound remaining at 20 uM after 15 mins by LC/MS analysis. The conditions noted are these: read-out: Stability. It is filed as ADME, Microsome. (Liver microsomes are vesicles of endoplasmic reticulum, rich in cytochrome P450 enzymes.)
A further data set relates to Escherichia coli. In words: Antibacterial activity against Escherichia coli. It is filed as functional.
The next data set concerns Mycobacterium kansasii. Nature of the data set: Antimycobacterial activity against Mycobacterium kansasii. It is filed as functional.
In the next data set the test system is Staphylococcus aureus. In words: Antibacterial activity against Staphylococcus aureus. It is filed as functional.
A short description of data set [8]: Chemical stability in simulated gastric fluid assessed as compound remaining at 50 uM after 15 mins by LC/MS analysis. It is filed as physicochemical. The note with it: read-out: Stability.
In data set [9] the test system is Mycobacterium tuberculosis. Nature of the data set: Antimycobacterial activity against drug-sensitive Mycobacterium tuberculosis isolate 1 after 14 days. It is filed as functional. The note with it: isolate 1, 336 h.
Data set [10] relates to Mycobacterium tuberculosis. In words: Antimycobacterial activity against isoniazid-,rifampin-,ethambutol-,pyrazinamide-,streptomycin-,kanamycin-,paraaminosalicylic acid-resistant Mycobacterium tuberculosis after 14 days. It is filed as functional. The note with it: 336 h.

Values after ≈ are worked out from the molar mass of the structure shown. Some results are limits rather than exact numbers.

Broadly, the IC50 is the concentration at which inhibition is half-maximal. As for `O=C(OCc1ccccc1)c1csc(-c2ccccc2)n1`, the MIC90 in data set [1] amounted to 7.2 µM (≈ 2.13 µg/mL); in [2], 6 µM (≈ 1.77 µg/mL); in data set [3], 8.5 µM (≈ 2.51 µg/mL); in data set [4], 6.2 µM (≈ 1.83 µg/mL); in data set [5], 4.2 µM (≈ 1.24 µg/mL). For the same compound, in the data set with Vero, the IC50 is greater than 128 µM.
Broadly, the MIC is the lowest concentration found to suppress growth. With `Cc1ccn2c(C(=O)NCc3ccccc3)c(C)nc2c1`, the MIC90 in data set [6] was 54 µM (≈ 15.1 µg/mL); in data set [1] it was 2.3 µM (≈ 0.642 µg/mL); in data set [2], 0.7 µM (≈ 0.196 µg/mL); in [4], 2 µM (≈ 0.559 µg/mL). Further, the MIC with Mycobacterium avium was 1.3 µM (≈ 0.363 µg/mL); in the data set on Escherichia coli it was greater than 50 µM; against Mycobacterium kansasii it was 1.3 µM (≈ 0.363 µg/mL); in the data set on Staphylococcus aureus it was greater than 50 µM. For the same compound, the remaining at 0.25 h, 20 µM in [7] came out at 90%. The half-maximal inhibitory concentration (IC50) in the data set on Vero is greater than 128 µM. Further, the remaining at 0.25 h, 50 µM in [8] was 100%.
As to `O=C(NC1CCCCC1)c1csc(-c2ccccc2)n1`, in [7], the remaining at 0.25 h, 20 µM is 3.3%. The MIC90 in data set [2] and in [4] was 15 µM (≈ 4.3 µg/mL) in each case. Further, in [8], the remaining at 0.25 h, 50 µM was 3.3%.
As for `O=C(OCc1ccccc1)c1cc(-c2ccccc2)[nH]n1`, the figures for the MIC90 in data set [1], in [2] and in data set [4] were greater than 38 µM, 3.5 µM (≈ 0.974 µg/mL) and greater than 64 µM, respectively. Besides, the half-inhibitory concentration (IC50) in the data set on Vero was greater than 128 µM.
Consider `O=C(OCc1ccccc1)c1cc(-c2ccccc2)on1`, for which the MIC90 is 28 µM (≈ 7.82 µg/mL) in data set [6], 0.8 µM (≈ 0.223 µg/mL) in data set [1] and 2.2 µM (≈ 0.614 µg/mL) in [2]. Also, the IC50 with Vero was greater than 50 µM.
Regarding `O=C(Nc1ccccc1)c1coc(-c2ccccc2)n1`, the results for the MIC90 in data set [6], in data set [2] and in data set [4] were 50 µM (≈ 13.2 µg/mL), 11 µM (≈ 2.91 µg/mL) and 28 µM (≈ 7.4 µg/mL), respectively. For the same compound, the half-inhibitory concentration (IC50) in the data set on Vero was greater than 128 µM.
On to `CCCCCCNC(=O)c1csc(-c2ccccc2)n1`, for which the remaining at 0.25 h, 20 µM in data set [7] is 18.9%. The MIC90 was 14 µM (≈ 4.04 µg/mL) in [2] and 60 µM (≈ 17.3 µg/mL) in data set [4]. Also, the remaining at 0.25 h, 50 µM in [8] was 0.1%.
On to `O=C(OCc1ccccc1)[C@@H]1CSC(c2ccccc2)=N1`, for which the MIC90 in [1] stood at 11.6 µM (≈ 3.45 µg/mL); in data set [2] it was 12.9 µM (≈ 3.84 µg/mL); in data set [4] it was 3.5 µM (≈ 1.04 µg/mL). Further, in the data set with Vero, the half-maximal inhibitory concentration (IC50) is greater than 128 µM.
For the compound `O=C(OCc1ccccc1)[C@@H]1COC(c2ccccc2)=N1`, the MIC90 was found to be 63 µM (≈ 17.7 µg/mL) in data set [6], 16.6 µM (≈ 4.67 µg/mL) in data set [1], 4.9 µM (≈ 1.38 µg/mL) in data set [2] and 4.4 µM (≈ 1.24 µg/mL) in [4]. Further, the remaining at 0.25 h, 20 µM in [7] amounted to 2.8%. In addition, the IC50 in the data set with Vero was greater than 128 µM. In addition, the remaining at 0.25 h, 50 µM in data set [8] is 1.7%.
As for `O=C(NCc1ccccc1)c1coc(-c2ccccc2)n1`, the figures for the MIC90 in [1], in data set [2] and in data set [4] were greater than 40 µM, greater than 65 µM and 59 µM (≈ 16.4 µg/mL), respectively.
Take `Cc1cc2nc(C)c(C(=O)OCc3ccccc3)n2c(C)n1`: the MIC90 in data set [1] came out at 5.3 µM (≈ 1.57 µg/mL); in data set [2], 1.1 µM (≈ 0.325 µg/mL). The IC50 in the data set on Vero was greater than 50 µM.
As to `O=[N+]([O-])c1cn2c(n1)OC[C@@H](OCc1ccc(OC(F)(F)F)cc1)C2` [PRETOMANID], the MIC90 is 0.45 µM (≈ 0.162 µg/mL) in [9], 0.45 µM (≈ 0.162 µg/mL) in data set [10], greater than 13.9 µM in [3] and 0.45 µM (≈ 0.162 µg/mL) in [5].
As to `Cc1ccn2c(C(=O)NCc3ccccc3)c(-c3ccccc3)nc2c1`, the values for the MIC90 in data set [6], in data set [1] and in [2] were greater than 50 µM, 2.9 µM (≈ 0.99 µg/mL) and 0.6 µM (≈ 0.205 µg/mL), respectively. The same compound registered an IC50 in the data set on Vero greater than 50 µM.
`CC(C)(C)OC(=O)c1coc(-c2ccccc2)n1`: in [7], the remaining at 0.25 h, 20 µM worked out at 42%. The MIC90 in data set [2] and in data set [4] was greater than 64 µM in each case.
For the compound `O=C(OCc1ccccc1)c1coc(-c2ccccc2)n1`, the MIC90 in data set [6] was found to be 37 µM (≈ 10.3 µg/mL); in data set [1] it was 3.9 µM (≈ 1.09 µg/mL); in data set [2], 5.7 µM (≈ 1.59 µg/mL); in data set [3], 2.2 µM (≈ 0.614 µg/mL); in data set [4], 0.49 µM (≈ 0.137 µg/mL); in data set [5], 1.1 µM (≈ 0.307 µg/mL). Moreover, the remaining at 0.25 h, 20 µM in data set [7] amounted to 2.7%. Further, the remaining at 0.25 h, 50 µM in data set [8] was 1.8%.
For `CO[C@H]1/C=C/O[C@@]2(C)Oc3c(C)c(O)c4c(O)c(c(/C=N/N5CCN(C)CC5)c(O)c4c3C2=O)NC(=O)/C(C)=C\C=C\[C@H](C)[C@H](O)[C@@H](C)[C@@H](O)[C@@H](C)[C@H](OC(C)=O)[C@@H]1C` [RIFAMPIN], the results for the MIC90 in data set [1], in data set [2] and in data set [4] were 0.04 µM (≈ 0.0329 µg/mL), 0.09 µM (≈ 0.0741 µg/mL) and 0.2 µM (≈ 0.165 µg/mL), respectively.
For the compound `Cc1nc2ncccn2c1C(=O)OCc1ccccc1`, the MIC90 in [1] amounted to 4.7 µM (≈ 1.26 µg/mL); in data set [2] it was 2.3 µM (≈ 0.615 µg/mL). The compound further registered an IC50 in the data set with Vero greater than 50 µM.
In the case of `Cc1ccn2c(C(=O)OCc3ccccc3)c(-c3ccccc3)nc2c1`, the MIC90 in [6] is 21.7 µM (≈ 7.43 µg/mL); in [1], less than 0.195 µM; in [2] it was less than 0.195 µM. Besides, in the data set on Vero, the half-inhibitory concentration (IC50) is greater than 50 µM.
On to `COc1ccc(-c2ccc(C(=O)OCc3ccccc3)cn2)cc1`, for which the MIC90 amounted to 9.5 µM (≈ 3.03 µg/mL) in data set [1] and 1.9 µM (≈ 0.607 µg/mL) in [2].
Regarding `Cc1ccn2c(C(=O)OCc3ccccc3)c(C)nc2c1`, the MIC90 in data set [9] was less than 0.04 µM; in data set [6] it was 34.8 µM (≈ 9.76 µg/mL); in data set [1] it was less than 0.195 µM; in data set [10], less than 0.04 µM; in [2] it was less than 0.195 µM; in data set [3] it was less than 0.04 µM. For the same compound, the MIC90 in data set [5] is less than 0.04 µM. Moreover, the IC50 in the data set with Vero was greater than 50 µM.
As to `NNC(=O)c1ccncc1` [ISONIAZID], the MIC90 was greater than 512 µM in [6], 0.37 µM (≈ 0.0507 µg/mL) in data set [1] and 0.22 µM (≈ 0.0302 µg/mL) in [2]. Also, the half-inhibitory concentration (IC50) with Vero was greater than 128 µM.
